This note sets out measurements from ChEMBL document CHEMBL1150666, “Antioxidant and free-radical scavenging activity of constituents of the leaves of Tachigalia paniculata” (J Nat Prod, 2002).

For data set [1], the target named is Xanthine dehydrogenase/oxidase (Homo sapiens, UniProt P47989). Nature of the data set: Inhibition of xanthine oxidase-mediated formation of uric acid by spectrophotometry. In outline:
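Xanthine 100 μM in 0.1 M phosphate buffer pH 7.8 with 0.04 units/mL XOD, incubated 10 min at room temperature. Compounds added at several concentrations before enzyme; IC50 from regression lines.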

The nature of data set [2]: ABTS radical scavenging activity assessed as Trolox equivalent antioxidant capacity at 1 mM by spectrophotometry. It counts as physicochemical. The settings on record: 1000 µM. The procedure, abridged:
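ABTS radical cation made from 7 mM ABTS with 2.45 mM potassium persulfate, kept dark at room temperature 12 h. Diluted in PBS pH 7.4 to A734 0.70 and equilibrated at 30 °C. Methanol sample solutions (0.3–2 mM) were added to diluted ABTS. Percent inhibition at 734 nm versus methanol blank, plotted against concentration relative to Trolox; three determinations.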

A value given as a limit tells only on which side of the number the result lay.

For orientation: IC50 means the point on the concentration scale where inhibition reaches its midpoint. Read a high IC50 as lower potency.

Sequence of Xanthine dehydrogenase/oxidase (P47989 whole entry): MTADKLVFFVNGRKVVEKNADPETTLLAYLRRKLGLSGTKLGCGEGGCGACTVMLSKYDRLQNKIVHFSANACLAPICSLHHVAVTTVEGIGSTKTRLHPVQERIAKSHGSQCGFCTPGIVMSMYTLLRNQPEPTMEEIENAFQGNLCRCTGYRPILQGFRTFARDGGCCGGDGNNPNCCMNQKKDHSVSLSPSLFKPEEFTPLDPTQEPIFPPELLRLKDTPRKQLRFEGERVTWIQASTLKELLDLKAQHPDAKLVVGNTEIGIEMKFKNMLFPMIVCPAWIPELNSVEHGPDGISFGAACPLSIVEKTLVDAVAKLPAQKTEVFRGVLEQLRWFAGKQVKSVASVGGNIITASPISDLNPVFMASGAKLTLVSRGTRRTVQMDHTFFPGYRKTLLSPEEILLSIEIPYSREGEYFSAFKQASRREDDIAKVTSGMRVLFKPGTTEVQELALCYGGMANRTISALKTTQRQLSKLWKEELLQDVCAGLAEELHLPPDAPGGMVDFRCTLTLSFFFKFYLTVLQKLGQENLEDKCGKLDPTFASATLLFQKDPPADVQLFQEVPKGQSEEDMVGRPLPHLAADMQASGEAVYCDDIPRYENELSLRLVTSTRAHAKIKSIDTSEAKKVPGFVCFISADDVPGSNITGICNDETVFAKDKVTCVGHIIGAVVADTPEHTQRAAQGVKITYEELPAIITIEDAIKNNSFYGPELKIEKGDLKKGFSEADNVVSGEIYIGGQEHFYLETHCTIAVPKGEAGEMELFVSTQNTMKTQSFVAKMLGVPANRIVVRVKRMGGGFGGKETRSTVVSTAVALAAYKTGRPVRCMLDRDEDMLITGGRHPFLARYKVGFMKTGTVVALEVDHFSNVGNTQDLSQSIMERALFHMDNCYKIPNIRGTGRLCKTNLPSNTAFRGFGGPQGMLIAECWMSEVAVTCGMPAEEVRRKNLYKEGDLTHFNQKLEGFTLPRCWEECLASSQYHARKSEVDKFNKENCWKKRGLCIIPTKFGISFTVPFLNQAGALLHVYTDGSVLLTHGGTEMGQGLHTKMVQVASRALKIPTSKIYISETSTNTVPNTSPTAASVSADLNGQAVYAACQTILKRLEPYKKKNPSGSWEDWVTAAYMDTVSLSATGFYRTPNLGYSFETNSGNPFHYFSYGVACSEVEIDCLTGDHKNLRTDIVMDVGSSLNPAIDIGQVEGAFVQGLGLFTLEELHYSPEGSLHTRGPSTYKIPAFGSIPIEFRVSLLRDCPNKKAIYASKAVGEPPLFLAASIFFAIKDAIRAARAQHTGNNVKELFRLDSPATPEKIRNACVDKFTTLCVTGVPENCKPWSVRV

In the case of `COC(=O)c1ccc(O)c(O)c1` [METHYL PROTOCATECHUATE], in data set [1], the IC50 is 29.6 µM. In data set [2], the Activity is 0.855 mM.
In turn, `C[C@@H]1O[C@@H](OC[C@H]2O[C@@H](Oc3cc(O)c4c(=O)c(O)c(-c5cc(O)c(O)c(O)c5)oc4c3)[C@H](O)[C@@H](O)[C@@H]2O)[C@H](O)[C@H](O)[C@H]1O` displayed an IC50 in data set [1] of 6.13 µM. Moreover, the Activity in data set [2] was found to be 1.42 mM.
`O=c1c(O[C@@H]2O[C@H](CO)C(O)[C@H](O)[C@H]2O)c(-c2ccc(O)c(O)c2)oc2cc(O)cc(O)c12` (single isomer, unassigned) [ISOQUERCETIN] yielded an IC50 in data set [1] of 26.3 µM. Further, the Activity in data set [2] came out at 1.1 mM.
Molecule `C[C@@H]1O[C@@H](Oc2c(-c3ccc(O)c(O)c3)oc3cc(O)cc(O)c3c2=O)[C@H](O)[C@H](O)[C@H]1O` [QUERCITRIN] registered a concentration for half-maximal inhibition (IC50) in data set [1] of 14.7 µM. In addition, the Activity in data set [2] is recorded as 0.854 mM.
In data set [1], `O=C/C=C/c1ccc(O)c(O)c1` [CAFFEOYL ALDEHYDE] yielded an IC50 of 31.5 µM. In addition, the Activity in data set [2] stood at 0.713 mM.
For `O=c1c(O[C@@H]2O[C@H](CO)[C@@H](O)[C@H](O)[C@H]2O)c(-c2ccc(O)c(O)c2)oc2cc(O)cc(O)c12` [ISOQUERCETIN], in that order: above 50 µM and 0.757 mM.
In data set [1], `O=c1c(O)c(-c2cc(O)c(O)c(O)c2)oc2cc(O[C@@H]3O[C@H](CO[C@@H]4O[C@H](CO)[C@@H](O)[C@H](O)[C@H]4O)[C@@H](O)[C@H](O)[C@H]3O)cc(O)c12` showed a 50% inhibitory concentration (IC50) of 6.52 µM. Also, the Activity in data set [2] was 1.62 mM.
With `COC(=O)c1cc(O)c(O)c(O)c1` [GALLIC ACID METHYL ESTER], the IC50 in data set [1] was 15.5 µM. Further, the Activity in data set [2] is on record as 1.154 mM.
Consider `COc1ccc(C=O)cc1O` [ISOVANILLIN], for which the IC50 in data set [1] is above 50 µM. For the same molecule, the Activity in data set [2] was determined as 0.144 mM.
Regarding `O=c1c(O)c(-c2ccc(O)c(O)c2)oc2cc(O)cc(O)c12` [QUERCETIN], the Activity in data set [2] amounted to 2.6 mM.
Consider `COC(=O)c1ccc(O)cc1` [METHYLPARABEN], for which, in data set [1], the IC50 was above 50 µM. In data set [2], the Activity was determined as 0.147 mM.
